From paper PMC4216208 (Journal of Medicinal Chemistry, 2014)

Legend:
[1] = system: C. elegans; experiment: Bioaccumulation in C. elegans; type: in vitro ADME, Caenorhabditis elegans; details: late-stage L4 worms, 10 μM (2 nmol/mg worm), 6 h, LC-MS of homogenates
Summary of the method: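 Synchronised C. elegans grown to late L4 on E. coli OP50 at 25 °C for 40 h, water-washed, and suspended in M9 at ~5−10 worms/μL. Dosed at 10 μM final (~2 nmol/mg worm) from DMSO stock, 6 or 12 h at rt. Washed in 0.1% SDS then water, frozen, lyophilised, weighed, extracted into cold MeOH/MeCN with internal standard. Quantified by LC-ESI-MS against blank-worm calibration; mean ± sd, n = 3.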

[2] = system: C. elegans; experiment: Metabolism of closantel in C. elegans; type: in vitro ADME, Caenorhabditis elegans
[3] = system: O. volvulus L3 larvae; details: 100 μM; cited from earlier work
[4] = system: HEK 293T/17 cells; experiment: Mitochondrial-uncoupling assay; type: cell-based, human; details: 50 μM compound, TMRE staining
Summary of the method: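 HEK 293T/17 cells were trypsinised and suspended at 1−2 × 10^6 cells/mL in DMEM with 10% FBS, then given test compound (50 μM) or DMSO for 30 min at 37 °C. TMRE (~450 nM final) was added for 30 min in the dark at 37 °C. Cells were washed twice in 0.2% BSA/PBS, resuspended, and read by plate fluorescence (em 575 nm). Unstained and DMSO controls were included; mean ± sd, n = 3.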

**Q.** With `Cc1cc(C(C#N)c2ccc(Cl)cc2)c(Cl)cc1NC(=O)c1cc(I)cc(I)c1O` (centres unmarked) [Compound 1, closantel] as the molecule, how does the “accumulation in C. elegans (in words)” value [1] read?
**A.** Its value is “accumulated in C. elegans”.

**Q.** And the “sulfation, glycosylation and glucuronidation of the salicylate moiety in C. elegans homogenates” value [2]?
**A.** The value was “not observed”.

**Q.** And the “primary metabolic pathway in C. elegans” value ([2]; minor pathway, forms two monoiodoclosantel isomers)?
**A.** Its value is “reductive deiodination”.

**Q.** And the “effect on molting of O. volvulus L3 to L4 larvae” value [3]?
**A.** The value was “inhibit the molting”.

**Q.** What about the “mitochondrial-uncoupling (protonophoric) activity” value [4] of the same molecule?
**A.** The value was “mitochondrial-uncoupling activity”.
